Experimental data of several laboratories.
Protocols differ between the studies behind these lines.
Target: Wee1-like protein kinase (WEE1, Homo sapiens, UniProt P30291)

SMILES | effect on | technique | tested at | remaining binding
CN1CCN(c2cnc3c(C4CCN(C(=O)c5ccc(OC(F)(F)F)cc5N)CC4)ncnc3c2)CC1 | cell-free assay | competition with immobilised ligand | 1 µM | 96%
F[C@@H]1CCN(c2nccc(-c3cnn4ncccc34)n2)C1 | binding |  | 1 µM | 100%
CCN1CCN(Cc2ccc(C(=O)Nc3ccc(C)c(Oc4ccc5c(c4)CC(=O)N5)c3)cc2C(F)(F)F)CC1 | binding | competition with immobilised ligand | 1 µM | 100%
CN(C)c1nccc(-c2cnn3ncccc23)n1 | binding |  | 1 µM | 80%
O=C(NCC1CCOCC1)c1n[nH]cc1NC(=O)c1c(F)cccc1F | binding | competition with immobilised ligand | 1 µM | 97%
O=C(c1ccc(Nc2ncc(Cl)c(-c3cc4ccccc4s3)n2)cc1)N1CCC(N2CCCC2)CC1 | binding | competition with immobilised ligand | 1 µM | 11%
O=C(NCc1ncc(C(F)(F)F)cc1Cl)c1ccc2c(c1)C1(CCS(=O)(=O)CC1)[C@@H](C1CC1)N2S(=O)(=O)c1ccc(F)cc1 | cell-free assay | competition with immobilised ligand | 1 µM | 100%
COc1cnc(Nc2cccc(S(N)(=O)=O)c2)nc1N1CCN(c2ccccc2)C(=O)C1 | binding | competition with immobilised ligand | 1 µM | 98%
CC1CCCN1c1nccc(-c2cnn3ncccc23)n1 (stereo not shown) | binding |  | 1 µM | 100%
Cc1c[nH]c2nccc(Oc3c(F)cc(Nc4cc(Cl)nc(N)n4)cc3F)c12 | cell-free assay | competition with immobilised ligand | 0.1 µM | 100%
COc1cnc(Nc2cccc(S(N)(=O)=O)c2)nc1N1CCN(c2ccccc2)CC1 | binding | competition with immobilised ligand | 1 µM | 100%
O=C(NCCCN1CCOCC1)c1ccc(Nc2nccc(-c3cc4ccccc4s3)n2)cc1 | binding | competition with immobilised ligand | 1 µM | 67%
CCCOc1ccc([C@@H]2[C@@H](C(=O)O)[C@H](c3ccc4c(c3)OCO4)CN2CC(=O)Nc2c(CC)cccc2CC)cc1 | cell-free assay | competition with immobilised ligand | 1 µM | 95%
C[C@H]1CCN(c2nccc(-c3cnn4ncccc34)n2)C1 | binding |  | 1 µM | 100%
Cc1nccc(COC(=O)N2C[C@@H]3[C@@H](CNC(=O)c4ccc5[nH]nnc5c4)[C@@H]3C2)n1 | cell-free assay | competition with immobilised ligand | 1 µM | 100%
c1cncc(-c2cccc(Nc3nccc(NC4CCCCC4)n3)c2)c1 | binding | competition with immobilised ligand | 10 µM | 90%
N[C@@H]1CCN(c2nccc(-c3cnn4ncccc34)n2)C1 | binding |  | 1 µM | 100%
CO[C@@H](C)c1c(Nc2ccc([C@@H](N(C)C(=O)C3CCS(=O)(=O)CC3)C(F)(F)F)cc2)cnc2cc(Cl)nn12 | cell-free assay | competition with immobilised ligand | 1 µM | 92%
CN(C)c1ncc(F)c(-c2cnn3ncccc23)n1 | binding |  | 1 µM | 100%
Cc1cnc(Nc2ccc(C(=O)N3CCC(N4CCCC4)CC3)cc2)nc1-c1cc2ccccc2s1 | binding | competition with immobilised ligand | 1 µM | 4.2%
Nc1ncc2c(n1)-c1c([nH]c3ccc(C#CC4CC4)cc13)CCCC2 | binding | competition with immobilised ligand | 1 µM | 87%
CN(C)c1nccc(-c2cnc3ncccn23)n1 | binding |  | 1 µM | 100%
